Each structure is given as a SMILES string.

This note sets out measurements from ChEMBL document CHEMBL1152278, “Discovery of ligands for a novel target, the human telomerase RNA, based on flexible-target virtual screening and NMR” (J Med Chem, 2008).

The nature of this assay: Binding affinity to human telomerase P2b RNA by […]. The method in brief: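 hTR-P2b RNA made by in vitro T7 polymerase transcription from a synthetic DNA template. Titration was at 50 μM RNA in 20 mM sodium phosphate pH 6.7, 50 mM NaCl, 90/10% H₂O/D₂O, 15 °C, with ligand added stepwise. Kd was fitted from 800 MHz imino-proton chemical shifts under a fast-exchange model.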
As a reminder, the Kd is the free concentration of one partner at which half of the binding sites on the other are occupied at equilibrium, for simple one-to-one binding. A low value points to a tighter complex. In turn, `Nc1ccc(NC(=O)c2ccc(N)cc2)cc1` had a Kd of 180 µM.

Take `CN1CCN(CCCN2c3ccccc3Sc3ccc(S(=O)(=O)N(C)C)cc32)CC1` [THIOPROPERAZINE]: binding was put at a Kd of 450 µM.

Take `OCCOCCN1CCN(CCCN2c3ccccc3Sc3ccc(C(F)(F)F)cc32)CC1`: the Kd was determined as 1100 µM.

Regarding `C[n+]1ccc(Nc2ccc(NC(=O)c3ccc(N)cc3)cc2)cc1`, the Kd worked out at 1100 µM.

With `CCN(CC)Cc1cc(Nc2c3ccccc3nc3c4ccccc4n(C)c23)ccc1O`, the Kd amounted to 84 µM.

On to `O=C(c1ccc(O)cc1)c1ccc(O)cc1`, for which the Kd was found to be 1500 µM.

Consider `N#Cc1ccc2c(c1)N(CCCN1CCN(CCO)CC1)c1ccccc1S2`, for which the affinity, expressed as Kd, was 310 µM.

`CN(C)CCCN1c2ccccc2[C@H]2C[C@H]2c2ccccc21` returned a Kd of 1100 µM.

On to `CN1CCN2c3ncccc3Cc3ccccc3C2C1` (stereo not given) [MIRTAZAPINE], for which the Kd was determined as 1500 µM.

The molecule `C[n+]1ccc(Nc2ccc(NC(=O)c3ccc(N)cc3[N+](=O)[O-])cc2)cc1` gave a Kd of 570 µM.
